Source: ChEMBL document CHEMBL5058577, “EUbOPEN Chemogenomics Library 2 (Multiplex)” (2022)

Tested on: Fibroblast
Experiment: Multiplex assay against human fibroblast
Assay type: toxicity, cell-based
Outline: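 Per cents of healthy-nucleus cells form the tubulin, mitochondrial-mass and membrane-permeability phenotype values. Live cells were stained at seeding with Hoechst33342, BioTracker Green Microtubule Cytoskeleton Dye, MitoTracker Red and Annexin V Alexa Fluor 680. After compound addition they were imaged on a CQ1 microscope at 37°C and 5% CO2, and CellPathfinder machine-learning gating split them into Hoechst high-intensity objects or normal cells, normal cells into healthy, pyknosed or fragmented nuclei, and pyknosed cells into mitotic or apoptotic.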

[1] = 12 h, 1 µM, compound concentration 1 uM, replicate 1
[2] = 12 h, 1 µM, compound concentration 1 uM, replicate 2
[3] = 12 h, 10 µM, compound concentration 10 uM, replicate 1
[4] = 12 h, 10 µM, compound concentration 10 uM, replicate 2
[5] = 24 h, 1 µM, compound concentration 1 uM, replicate 1
[6] = 24 h, 1 µM, compound concentration 1 uM, replicate 2
[7] = 24 h, 10 µM, compound concentration 10 uM, replicate 1
[8] = 24 h, 10 µM, compound concentration 10 uM, replicate 2
[9] = 48 h, 1 µM, compound concentration 1 uM, replicate 1
[10] = 48 h, 1 µM, compound concentration 1 uM, replicate 2
[11] = 48 h, 10 µM, compound concentration 10 uM, replicate 1
[12] = 48 h, 10 µM, compound concentration 10 uM, replicate 2

SMILES: CCCCC(=O)N(Cc1ccc(-c2ccccc2-c2nnn[nH]2)cc1)[C@H](C(=O)O)C(C)C
- Population Apoptotic (%) [1]: 45%
- Population Fragmented Nuclei (%) [1]: 9%
- Population Healthy Nuclei (%) [1]: 74%
- Population Hoechst High Intensity Objects (%) [1]: 4%
- Population Membrane Permeable-Phenotype (%) [1]: 0%
- Population Mitochondria Different-Phenotype (%) [1]: 0%
- Population Mitotic Cells (%) [1]: 54%
- Population Normal (%) [1]: 95%
- Population Pyknosed Nuclei (%) [1]: 16%
- Population Tubulin-Different-Phenotype (%) [1]: 20%
- Total Cell Count [1]: 143
- Population Apoptotic (%) [2]: 44%
- Population Fragmented Nuclei (%) [2]: 21%
- Population Healthy Nuclei (%) [2]: 54%
- Population Hoechst High Intensity Objects (%) [2]: 3%
- Population Membrane Permeable-Phenotype (%) [2]: 8%
- Population Mitochondria Different-Phenotype (%) [2]: 6%
- Population Mitotic Cells (%) [2]: 55%
- Population Normal (%) [2]: 96%
- Population Pyknosed Nuclei (%) [2]: 24%
- Population Tubulin-Different-Phenotype (%) [2]: 36%
- Total Cell Count [2]: 156
- Population Apoptotic (%) [3]: 37%
- Population Fragmented Nuclei (%) [3]: 20%
- Population Healthy Nuclei (%) [3]: 56%
- Population Hoechst High Intensity Objects (%) [3]: 0%
- Population Membrane Permeable-Phenotype (%) [3]: 3%
- Population Mitochondria Different-Phenotype (%) [3]: 3%
- Population Mitotic Cells (%) [3]: 62%
- Population Normal (%) [3]: 100%
- Population Pyknosed Nuclei (%) [3]: 22%
- Population Tubulin-Different-Phenotype (%) [3]: 23%
- Total Cell Count [3]: 106
- Population Fragmented Nuclei (%) [4]: 27%
- Population Healthy Nuclei (%) [4]: 42%
- Population Hoechst High Intensity Objects (%) [4]: 3%
- Population Membrane Permeable-Phenotype (%) [4]: 11%
- Population Mitochondria Different-Phenotype (%) [4]: 11%
- Population Normal (%) [4]: 96%
- Population Pyknosed Nuclei (%) [4]: 29%
- Population Tubulin-Different-Phenotype (%) [4]: 51%
- Total Cell Count [4]: 130
- Population Apoptotic (%) [5]: 66%
- Population Fragmented Nuclei (%) [5]: 15%
- Population Healthy Nuclei (%) [5]: 70%
- Population Hoechst High Intensity Objects (%) [5]: 0%
- Population Membrane Permeable-Phenotype (%) [5]: 1%
- Population Mitochondria Different-Phenotype (%) [5]: 2%
- Population Mitotic Cells (%) [5]: 33%
- Population Normal (%) [5]: 99%
- Population Pyknosed Nuclei (%) [5]: 14%
- Population Tubulin-Different-Phenotype (%) [5]: 17%
- Total Cell Count [5]: 146
- Population Apoptotic (%) [6]: 38%
- Population Fragmented Nuclei (%) [6]: 21%
- Population Healthy Nuclei (%) [6]: 52%
- Population Hoechst High Intensity Objects (%) [6]: 2%
- Population Membrane Permeable-Phenotype (%) [6]: 2%
- Population Mitochondria Different-Phenotype (%) [6]: 1%
- Population Mitotic Cells (%) [6]: 61%
- Population Normal (%) [6]: 97%
- Population Pyknosed Nuclei (%) [6]: 25%
- Population Tubulin-Different-Phenotype (%) [6]: 25%
- Total Cell Count [6]: 145
- Population Apoptotic (%) [7]: 48%
- Population Fragmented Nuclei (%) [7]: 18%
- Population Healthy Nuclei (%) [7]: 56%
- Population Hoechst High Intensity Objects (%) [7]: 2%
- Population Membrane Permeable-Phenotype (%) [7]: 0%
- Population Mitochondria Different-Phenotype (%) [7]: 1%
- Population Mitotic Cells (%) [7]: 51%
- Population Normal (%) [7]: 97%
- Population Pyknosed Nuclei (%) [7]: 25%
- Population Tubulin-Different-Phenotype (%) [7]: 31%
- Total Cell Count [7]: 110
- Population Apoptotic (%) [8]: 35%
- Population Fragmented Nuclei (%) [8]: 25%
- Population Healthy Nuclei (%) [8]: 44%
- Population Hoechst High Intensity Objects (%) [8]: 4%
- Population Membrane Permeable-Phenotype (%) [8]: 9%
- Population Mitochondria Different-Phenotype (%) [8]: 10%
- Population Mitotic Cells (%) [8]: 64%
- Population Normal (%) [8]: 95%
- Population Pyknosed Nuclei (%) [8]: 29%
- Population Tubulin-Different-Phenotype (%) [8]: 65%
- Total Cell Count [8]: 130
- Population Apoptotic (%) [9]: 80%
- Population Fragmented Nuclei (%) [9]: 18%
- Population Healthy Nuclei (%) [9]: 71%
- Population Hoechst High Intensity Objects (%) [9]: 6%
- Population Membrane Permeable-Phenotype (%) [9]: 0%
- Population Mitochondria Different-Phenotype (%) [9]: 1%
- Population Mitotic Cells (%) [9]: 20%
- Population Normal (%) [9]: 93%
- Population Pyknosed Nuclei (%) [9]: 10%
- Population Tubulin-Different-Phenotype (%) [9]: 17%
- Total Cell Count [9]: 153
- Population Apoptotic (%) [10]: 40%
- Population Fragmented Nuclei (%) [10]: 27%
- Population Healthy Nuclei (%) [10]: 51%
- Population Hoechst High Intensity Objects (%) [10]: 3%
- Population Membrane Permeable-Phenotype (%) [10]: 1%
- Population Mitochondria Different-Phenotype (%) [10]: 3%
- Population Mitotic Cells (%) [10]: 59%
- Population Normal (%) [10]: 96%
- Population Pyknosed Nuclei (%) [10]: 21%
- Population Tubulin-Different-Phenotype (%) [10]: 33%
- Total Cell Count [10]: 155
- Population Apoptotic (%) [11]: 64%
- Population Fragmented Nuclei (%) [11]: 28%
- Population Healthy Nuclei (%) [11]: 56%
- Population Hoechst High Intensity Objects (%) [11]: 4%
- Population Membrane Permeable-Phenotype (%) [11]: 0%
- Population Mitochondria Different-Phenotype (%) [11]: 5%
- Population Mitotic Cells (%) [11]: 35%
- Population Normal (%) [11]: 95%
- Population Pyknosed Nuclei (%) [11]: 15%
- Population Tubulin-Different-Phenotype (%) [11]: 30%
- Total Cell Count [11]: 112
- Population Apoptotic (%) [12]: 57%
- Population Fragmented Nuclei (%) [12]: 39%
- Population Healthy Nuclei (%) [12]: 39%
- Population Membrane Permeable-Phenotype (%) [12]: 7%
- Population Mitotic Cells (%) [12]: 42%
- Population Pyknosed Nuclei (%) [12]: 20%
- Population Tubulin-Different-Phenotype (%) [12]: 69%
- Total Cell Count [12]: 141
